This note sets out measurements from ChEMBL document CHEMBL4373687, “Introducing nitrogen atoms to amidoalkylindoles: potent and selective cannabinoid type 2 receptor agonists with improved aqueous solubility” (Medchemcomm, 2019).

SMILES strings stand for the structures.

Broadly, the EC50 is the concentration needed to bring the measured effect to its halfway point. For orientation: Emax means the maximal effect, on the per cent scale that the assay sets. By inhibition is commonly meant how much of the control response was suppressed.

Data set [1] addresses T1, Cannabinoid receptor 1 (Homo sapiens, UniProt P21554). The data set can be described thus: Agonist activity at human CB1-receptor expressed in CHO-K1 cells coexpressing G-alpha16 by Fluo-4-AM dye based calcium mobilization assay. It counts as cell-based. The following applies: read-out: EC50.
Data set [2] addresses T2, Cannabinoid receptor 2 (Homo sapiens, UniProt P34972). Put plainly: Agonist activity at human CB2-receptor expressed in CHO-K1 cells coexpressing G-alpha16 by Fluo-4-AM dye based calcium mobilization assay. Type of data set: functional, cell-based. To be noted: read-out: EC50. In general terms: Calcium flux is commonly read through the fluorescence of an indicator in the cells.

Data set [3] has as its target T2, Cannabinoid receptor 2. The data set can be described thus: Agonist activity at human CB2-receptor expressed in CHO-K1 cells coexpressing G-alpha16 assessed as maximum efficacy by Fluo-4-AM dye based calcium mobilization assay relative to CP55940. Type of data set: functional, cell-based. The method, boiled down:
(§1)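 CHO-K1 cells stably co-expressing Gα16 and human CB1 or CB2, seeded 24 h. Loaded with 2 μM fluo-4 AM in HBSS (with sulfinpyrazone, pH 7.4) at 37 °C for 45 min. Compound added and calcium fluorescence recorded (ex 485/em 525 nm). CP55940 positive control, DMSO negative control. Compounds with >50% activation at 10 μM got eight-point curves in triplicate, sigmoidal fit for EC50.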

Data set [4] has as its target T1, Cannabinoid receptor 1. The data set can be described thus: Antagonist activity at human CB1-receptor expressed in CHO-K1 cells coexpressing G-alpha16 pre-incubated for 10 mins and later treated with 100 nM CB-receptor agonist, CP55940 by Fluo-4-AM dye based calcium mobilization assay. Type of data set: cell-based. In outline:
(§2)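 CHO-K1 cells stably co-expressing Gα16 and human CB1 or CB2, loaded with 2 μM fluo-4 AM in HBSS pH 7.4 at 37 °C for 45 min. Pre-incubated with compound for 10 min at room temperature, then CP55940 added at 100 nM. Peak calcium read over 60 s (ex 485/em 525 nm). Rimonabant positive control. Actives got eight-point curves in triplicate, sigmoidal fit for IC50.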

Data set [5] has as its target T2, Cannabinoid receptor 2. Put plainly: Antagonist activity at human CB2-receptor expressed in CHO-K1 cells coexpressing G-alpha16 pre-incubated for 10 mins and later treated with 100 nM CB-receptor agonist, CP55940 by Fluo-4-AM dye based calcium mobilization assay. It counts as functional, cell-based. To be noted: cho-k1. The method, boiled down: as §2
A short description of data set [6]: Kinetic aqueous solubility of compound in phosphate-buffer containing 1% DMSO ultrasonicated for 10 mins at pH 7.4 measured using 50-95% methanol in water as gradient for 23 mins by HPLC analysis. Type of data set: physicochemical. The method, boiled down:
(§3)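 Kinetic solubility: 10 mM DMSO stock diluted into 10 mM phosphate buffer pH 7.4 or 1.4 (final 1% DMSO), sonicated 10 min at room temperature, filtered 0.22 μm. Quantified by C18 HPLC against a standard curve. Gradient 50–95% methanol/water with trifluoroacetic acid over 23 min at 1.0 mL/min. n = 3.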

Data set [7] in a line: Kinetic aqueous solubility of compound in phosphate-buffer containing 1% DMSO ultrasonicated for 10 mins at pH 1.4 measured using 50-95% methanol in water as gradient for 23 mins by HPLC analysis. To be noted: pH 1.4, 10 min. It counts as physicochemical. The method, boiled down: as §3
Data set [8] addresses T1, Cannabinoid receptor 1. The data set can be described thus: Agonist activity at human CB1-receptor expressed in CHO-K1 cells coexpressing G-alpha16 at 10 uM by Fluo-4-AM dye based calcium mobilization assay. Type of data set: cell-based. The following applies: cho-k1, 10 µM. The method, boiled down: as §1
For data set [9], the target named is T2, Cannabinoid receptor 2. The data set can be described thus: Agonist activity at human CB2-receptor expressed in CHO-K1 cells coexpressing G-alpha16 at 10 uM by Fluo-4-AM dye based calcium mobilization assay. Type of data set: functional, cell-based. In outline:
as §1

The target in data set [10] is T2, Cannabinoid receptor 2. The data set can be described thus: Antagonist activity at human CB2-receptor expressed in CHO-K1 cells coexpressing G-alpha16 at 10 uM pre-incubated for 10 mins and later treated with 100 nM CB-receptor agonist, CP55940 by Fluo-4-AM dye based calcium mobilization assay. It counts as functional, cell-based. The method, boiled down: as §2

Data set [11] concerns the target T1, Cannabinoid receptor 1. The data set can be described thus: Antagonist activity at human CB1-receptor expressed in CHO-K1 cells coexpressing G-alpha16 at 10 uM pre-incubated for 10 mins and later treated with 100 nM CB-receptor agonist, CP55940 by Fluo-4-AM dye based calcium mobilization assay. Type of data set: cell-based. In outline: as §2
A short description of data set [12]: Kinetic aqueous solubility of compound in phosphate-buffer containing 1% DMSO ultrasonicated for 10 mins at pH 7.4 by HPLC analysis. It counts as physicochemical. The following applies: pH 7.4, 10 min. In outline:
(§4)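 Kinetic solubility: 10 mM DMSO stock diluted into 10 mM phosphate buffer at pH 7.4 or 1.4 (final 1% DMSO). Sonicated 10 min at room temperature and filtered through a 0.22 μm PTFE filter. Concentration determined by reversed-phase C18 HPLC (275/290 nm) against a standard curve. n = 3.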

The nature of data set [13]: Kinetic aqueous solubility of compound in phosphate-buffer containing 1% DMSO ultrasonicated for 10 mins at pH 1.4 by HPLC analysis. It counts as physicochemical. The following applies: pH 1.4, 10 min. The method, boiled down:
as §4

T1 sequence (P21554 whole entry): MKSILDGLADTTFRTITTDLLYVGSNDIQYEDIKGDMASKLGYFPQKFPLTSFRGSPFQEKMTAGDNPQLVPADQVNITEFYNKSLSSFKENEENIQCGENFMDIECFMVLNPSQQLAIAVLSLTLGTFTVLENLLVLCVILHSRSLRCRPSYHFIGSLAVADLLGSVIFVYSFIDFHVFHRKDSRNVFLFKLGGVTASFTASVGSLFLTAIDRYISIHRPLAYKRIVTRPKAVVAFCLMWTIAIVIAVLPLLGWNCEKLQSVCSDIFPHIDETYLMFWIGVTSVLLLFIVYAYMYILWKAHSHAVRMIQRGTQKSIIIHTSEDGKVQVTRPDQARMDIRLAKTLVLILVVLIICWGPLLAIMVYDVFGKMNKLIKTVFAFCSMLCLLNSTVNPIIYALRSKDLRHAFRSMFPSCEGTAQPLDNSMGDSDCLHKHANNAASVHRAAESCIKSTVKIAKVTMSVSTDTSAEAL
T2 sequence (P34972 whole entry): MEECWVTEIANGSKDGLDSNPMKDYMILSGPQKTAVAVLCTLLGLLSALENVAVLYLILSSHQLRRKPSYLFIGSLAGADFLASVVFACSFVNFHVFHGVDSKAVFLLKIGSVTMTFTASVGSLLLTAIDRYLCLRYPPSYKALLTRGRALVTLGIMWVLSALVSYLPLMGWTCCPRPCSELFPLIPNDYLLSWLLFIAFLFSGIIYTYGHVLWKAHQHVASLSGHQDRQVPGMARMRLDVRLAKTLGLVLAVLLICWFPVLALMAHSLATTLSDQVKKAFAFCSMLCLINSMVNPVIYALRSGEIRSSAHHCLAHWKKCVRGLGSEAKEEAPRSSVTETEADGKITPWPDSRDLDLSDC

Turning to `O=C(NC12CC3CC(CC(C3)C1)C2)c1cn(CCN2CCOCC2)c2ncccc12`, the EC50 on Cannabinoid receptor 1 [1] was greater than 10000 nM; at Cannabinoid receptor 2 [2], 48 nM. Also, the Emax at Cannabinoid receptor 2 [3] was determined as 25.7%. For the same compound, the IC50 result on Cannabinoid receptor 1 [4] and at Cannabinoid receptor 2 [5] was “Not Active” each time. The results for the Kinetic_solubility in data set [6] and in data set [7] were 69.43 uM/L and 86.6 uM/L, respectively. The “log(Kinetic_solubility)” value in [6] is -4.15; in data set [7], -4.06. In addition, the Activity is less than 50% at Cannabinoid receptor 1 [8] and greater than 50% at Cannabinoid receptor 2 [9]. Also, at Cannabinoid receptor 2 [10], the inhibition is less than 50%. In addition, the inhibition at 10 µM at Cannabinoid receptor 1 [11] was less than 50%.

For `O=C(NC12CC3CC(CC(C3)C1)C2)c1nc2ccccc2n1CCCCCO`, the EC50 on Cannabinoid receptor 1 [1] was greater than 10000 nM; on Cannabinoid receptor 2 [2] it was 67 nM. Also, the maximal effect (Emax) on Cannabinoid receptor 2 [3] came out at 64%. The IC50 result at Cannabinoid receptor 1 [4] and on Cannabinoid receptor 2 [5] was “Not Active” throughout. For the same compound, the Activity is less than 50% on Cannabinoid receptor 1 [8] and greater than 50% on Cannabinoid receptor 2 [9]. Also, the inhibition at Cannabinoid receptor 2 [10] was less than 50%. Also, the inhibition at 10 µM at Cannabinoid receptor 1 [11] was less than 50%. For the same compound, the Kinetic_solubility is given as 32.88 uM/L in [12] and 96 uM/L in data set [13]. Moreover, the figures for the “log(Kinetic_solubility)” value in data set [12] and in data set [13] were -4.48 and -4.02, respectively.
